Laboratory results taken from BindingDB's records for doi:10.1021/jm000285q (Merck Research Laboratories, 2000).

Target: Insulin receptor (Homo sapiens, UniProt P06213)
Assay: Activation of human insulin receptor tyrosine kinase (IRTK)
Method in brief: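 CHO cells stably transfected with human insulin receptor, plated 150 000 cells/well for 24 h, serum-starved 2 h, then exposed to compound 20 min at 37 °C. Lysate IR captured on anti-IR antibody wells (16 h, 4 °C), kinase reaction 40 min at 25 °C, radioactivity on phosphocellulose filters. Activity as % of maximal response to 100 nM insulin.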

Insulin receptor, sequence (P06213 28-758 limits assumed): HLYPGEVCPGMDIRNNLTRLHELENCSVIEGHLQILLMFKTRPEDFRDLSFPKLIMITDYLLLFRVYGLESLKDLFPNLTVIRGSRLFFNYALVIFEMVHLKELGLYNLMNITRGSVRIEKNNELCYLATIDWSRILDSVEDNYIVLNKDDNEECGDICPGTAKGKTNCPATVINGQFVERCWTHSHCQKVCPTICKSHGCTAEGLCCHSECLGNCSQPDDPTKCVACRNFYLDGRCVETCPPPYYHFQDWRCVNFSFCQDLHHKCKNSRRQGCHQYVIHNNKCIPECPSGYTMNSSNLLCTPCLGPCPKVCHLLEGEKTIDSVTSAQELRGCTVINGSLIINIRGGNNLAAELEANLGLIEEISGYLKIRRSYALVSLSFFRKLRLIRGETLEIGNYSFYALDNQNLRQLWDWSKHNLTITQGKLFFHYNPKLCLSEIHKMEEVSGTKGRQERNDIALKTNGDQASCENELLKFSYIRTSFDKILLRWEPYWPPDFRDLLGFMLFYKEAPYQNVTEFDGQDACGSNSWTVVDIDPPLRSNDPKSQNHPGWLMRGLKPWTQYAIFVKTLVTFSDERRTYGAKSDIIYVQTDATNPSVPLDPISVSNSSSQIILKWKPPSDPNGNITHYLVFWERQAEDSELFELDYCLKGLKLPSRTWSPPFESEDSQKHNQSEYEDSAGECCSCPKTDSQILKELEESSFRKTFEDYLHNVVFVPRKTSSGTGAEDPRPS
Insulin receptor, sequence (P06213 763-1382 limits assumed): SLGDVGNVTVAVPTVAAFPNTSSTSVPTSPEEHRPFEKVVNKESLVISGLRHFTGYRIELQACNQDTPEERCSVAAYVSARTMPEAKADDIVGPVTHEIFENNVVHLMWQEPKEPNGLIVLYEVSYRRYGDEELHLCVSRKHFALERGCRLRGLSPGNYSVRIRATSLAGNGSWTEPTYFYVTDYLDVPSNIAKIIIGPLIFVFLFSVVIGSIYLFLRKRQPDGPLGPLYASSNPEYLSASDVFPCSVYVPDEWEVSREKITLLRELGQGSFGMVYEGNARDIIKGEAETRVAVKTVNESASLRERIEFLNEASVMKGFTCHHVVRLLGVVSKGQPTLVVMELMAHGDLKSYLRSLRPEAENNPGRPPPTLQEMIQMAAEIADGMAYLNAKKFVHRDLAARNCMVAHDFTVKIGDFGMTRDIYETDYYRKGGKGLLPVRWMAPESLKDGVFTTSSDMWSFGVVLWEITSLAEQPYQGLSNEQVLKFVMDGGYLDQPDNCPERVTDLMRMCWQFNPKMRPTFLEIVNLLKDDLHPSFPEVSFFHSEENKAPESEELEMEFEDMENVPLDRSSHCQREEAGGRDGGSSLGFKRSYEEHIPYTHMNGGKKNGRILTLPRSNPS

EC50 [nM]	Structure (SMILES)
300	O=C1C(=O)C(c2c[nH]c3ccccc23)C(=O)C(=O)C1c1ccccc1 (configuration not stated) [2,5-Dihydroxy-3-(1H-indol-3-yl)-6-phenyl-[1,4]benzoquinone]
300	Cn1cc(C2C(=O)C(=O)C(c3ccccc3)C(=O)C2=O)c2ccccc21 (configuration not stated) [2,5-Dihydroxy-3-(1-methyl-1H-indol-3-yl)-6-phenyl-[1,4]benzoquinone]
